# Key:
# [1] = Negative inotropic activity in guinea pig right atrium assessed as decrease in developed tension at 10^-5 M relative to control; type: functional, Cavia porcellus, Cardiac atrium; parameters: scale not given: the % may be the effect or the level left
# How it was run: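 The read-out is decrease in developed tension of spontaneously beating isolated guinea pig right atrium at 10⁻⁵ M. It is expressed as percent change from control, n = 7−8.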
# Ileum [2] = assay: Relaxant activity in potassium depolarized guinea pig ileum longitudinal smooth muscle assessed as inhibition of calcium-induced contraction; type: functional, tissue-based; details: Cavia porcellus
# How it was run: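 K⁺-depolarized (80 mM) guinea pig ileum longitudinal smooth muscle is used. Calcium-induced contraction is measured with cumulative compound addition.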
# [3] = Negative inotropic activity in guinea pig right atrium assessed as decrease in developed tension; type: functional, tissue-based; details: Cavia porcellus, Cardiac atrium
# [4] = Negative inotropic activity in guinea pig left atrium assessed as decrease in developed tension at 10^-5 M relative to control; type: functional, Cavia porcellus, Cardiac atrium; parameters: scale not given: the % may be the effect or the level left
# [5] = Negative inotropic activity in guinea pig left atrium assessed as decrease in developed tension; type: functional, tissue-based; details: Cavia porcellus, Cardiac atrium
# How it was run: (§1)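 Isolated guinea pig atria are used, with left atria driven at 1 Hz. Compounds are added cumulatively. EC50 is derived from log concentration−response curves by Litchfield–Wilcoxon probit analysis, n = 6−7. EC50 is not calculated when the maximal effect is below 50%.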
# Ileum [6] = assay: Relaxant activity in potassium depolarized guinea pig ileum longitudinal smooth muscle assessed as inhibition of calcium-induced contraction at 10^-5 M relative to control; type: functional, Cavia porcellus; parameters: scale not given: the % may be the effect or the level left
# How it was run: (§2)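 Guinea pig aortic strips and ileum longitudinal smooth muscle are depolarized with 80 mM K⁺. The read-out is percent inhibition of calcium-induced contraction. Aorta is tested at 10⁻⁴ M and ileum at 10⁻⁵ M.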
# Aorta [7] = assay: Relaxant activity in potassium depolarized guinea pig aortic strips assessed as inhibition of calcium-induced contraction at 10^-4 M relative to control; type: functional, Cavia porcellus; parameters: scale not given: the % may be the effect or the level left; how it was run: as §2
# [8] = Negative chronotropic activity in guinea pig right atrium assessed as decrease in atrial rate at 10^-4 M relative to control; type: functional, Cavia porcellus, Cardiac atrium; parameters: scale not given: the % may be the effect or the level left
# How it was run: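 The read-out is decrease in rate of spontaneously beating isolated guinea pig right atrium at 10⁻⁴ M. It is expressed as percent change from control, n = 7−8.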
# [9] = Negative chronotropic activity in guinea pig right atrium assessed as decrease in atrial rate; type: functional, tissue-based; details: Cavia porcellus, Cardiac atrium; how it was run: as §1
# HEK293 = assay: Displacement of [3H]-PN200-110 from voltage-gated calcium channel subunit alpha Cav1.2a (unknown origin) expressed in HEK293 cells at 100 uM after 90 mins by liquid scintillation counting analysis relative to control; type: cell-based; details: Homo sapiens
# Ileum [10] = assay: Relaxant activity in potassium depolarized guinea pig ileum longitudinal smooth muscle assessed as inhibition of calcium-induced contraction at 5x10'-7 M relative to control; type: functional, Cavia porcellus; parameters: scale not given: the % may be the effect or the level left
# Aorta [11] = assay: Relaxant activity in potassium depolarized guinea pig aortic strips assessed as inhibition of calcium-induced contraction at 10^-5 M relative to control; type: functional, Cavia porcellus; parameters: scale not given: the % may be the effect or the level left
# Cavia porcellus [12] = organism: Cavia porcellus; assay: Displacement of [3H]-PN200-110 from L-type calcium channel in Hartley guinea pig ventricular membrane […] after 90 mins relative to control
# [13] = Displacement of [3H]-PN200-110 from voltage-gated calcium channel subunit alpha Cav1.2a (unknown origin) expressed in HEK293 cells after 90 mins by liquid scintillation counting analysis; type: cell-based, Homo sapiens
# How it was run: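 Intact HEK-293 cells stably transfected with a rabbit Cav1.2a (α1c-a) plasmid are used. They are incubated with 0.5 nM (+)-[5-methyl-3H]PN200-110 plus competitor at 0.001−100 μM, from 10⁻² M DMSO stocks diluted in buffer. IC50 values are given as mean ± SEM.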
# Cavia porcellus [14] = organism: Cavia porcellus; assay: Displacement of [3H]-PN200-110 from L-type calcium channel in Hartley guinea pig atrial membrane at 100 uM after 90 mins relative to control; type: cell membranes; details: Cardiac atrium
# [15] = Negative inotropic activity in guinea pig left atrium assessed as decrease in developed tension at 10^-4 M relative to control; type: functional, Cavia porcellus, Cardiac atrium; parameters: scale not given: the % may be the effect or the level left
# [16] = Negative chronotropic activity in guinea pig right atrium assessed as decrease in atrial rate at 5x10'-6 M relative to control; type: functional, Cavia porcellus, Cardiac atrium; parameters: scale not given: the % may be the effect or the level left
# Aorta [17] = assay: Relaxant activity in potassium depolarized guinea pig aortic strips assessed as inhibition of calcium-induced contraction at 10^-6 M relative to control; type: functional, Cavia porcellus; parameters: scale not given: the % may be the effect or the level left
# How it was run: (§3)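 Guinea pig aortic strips and ileum longitudinal smooth muscle were depolarized with 80 mM K⁺. Calcium-induced contraction was measured with cumulative compound addition, and inhibition was expressed as percent change from control (n = 6−7). Differences from control at each concentration were tested by Student's t-test, P < 0.05, and data are mean SEM.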
# [18] = Displacement of [3H]-PN200-110 from L-type calcium channel in Hartley guinea pig atrial membrane after 90 mins; type: cell membranes, Cavia porcellus, Cardiac atrium
# How it was run: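 Guinea pig atrial membranes are labelled at the 1,4-DHP site with (+)-[5-methyl-3H]PN200-110 at 0.5 nM. Competitor is added over 0.001−100 μM from 10⁻² M DMSO stocks diluted in buffer. Results are given as IC50 and Ki, mean ± SEM. Student's t-test is applied with P<0.001.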
# [19] = Displacement of [3H]-PN200-110 from L-type calcium channel in Hartley guinea pig ventricular membrane […] after 90 mins; parameters: species or system Cavia porcellus
# Rattus norvegicus = organism: Rattus norvegicus; assay: Displacement of [3H]-PN200-110 from L-type calcium channel dihydropyridine binding site in Wistar rat cortex homogenate at 100 uM after 60 mins by liquid scintillation spectometric analysis relative to control; type: tissue-based
# How it was run: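 Binding on rat cortex homogenate using (+)-[5-methyl-3H]PN200-110. The read-out is percent of maximal radioligand displacement at 100 μM test compound. Compounds are made up as 10⁻² M DMSO stocks and diluted in buffer. Values are from 3−5 separate experiments done in triplicate.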
# Ileum [20] = assay: Relaxant activity in potassium depolarized guinea pig ileum longitudinal smooth muscle assessed as inhibition of calcium-induced contraction at 5x10'-9 M relative to control; type: functional, Cavia porcellus; parameters: scale not given: the % may be the effect or the level left; how it was run: as §3
# [21] = Negative chronotropic activity in guinea pig right atrium assessed as decrease in atrial rate at 10^-7 M relative to control; type: functional, Cavia porcellus, Cardiac atrium; parameters: scale not given: the % may be the effect or the level left
# How it was run: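 Spontaneously beating isolated guinea pig right atrium. Compounds added cumulatively. The decrease in atrial rate is expressed as percent change from control. At each concentration, the difference from control was tested by Student's t-test, with significance at P<0.05. Data are given as mean SEM.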
# [22] = Displacement of [3H]-PN200-110 from L-type calcium channel dihydropyridine binding site in Wistar rat cortex homogenate after 60 mins by liquid scintillation spectometric analysis; type: tissue-based
# How it was run: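 Competition binding on rat cortex homogenate with (+)-[5-methyl-3H]PN200-110. Compounds are dissolved in DMSO as 10⁻² M stocks and diluted in buffer. Six displacer concentrations are tested, each in triplicate. IC50 is obtained by −log probit analysis and Ki by the Prusoff method. Values are mean ± SEM of 3−5 separate experiments done in triplicate.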
compound,measurement,setting,value
COC(=O)C1=C(C)NC(C)=C(C(=O)OC)C1c1c(-c2c(Cl)csc2Cl)nc2sc(C)cn12,Activity,[1],82%
same,IC50,Ileum [2],3230 nM
same,EC50,[3],730 nM
same,Activity,[4],60%
same,EC50,[5],310 nM
same,Activity,Ileum [6],87%
same,Activity,Aorta [7],31%
same,Activity,[8],22%
COC(=O)C1=C(C)NC(C)=C(C(=O)OC)C1c1c(-c2cccs2)nc2sccn12,IC50,Ileum [2],110 nM
same,EC50,[9],1300 nM
same,%max,HEK293,50%
same,Activity,Ileum [10],91%
same,Activity,Aorta [11],23%
same,%max,Cavia porcellus [12],< 50%
same,IC50,[13],2150 nM
same,Ki,[13],710 nM
same,%max,Cavia porcellus [14],< 50%
same,Activity,[15],46%
same,Activity,[16],85%
COC(=O)C1=C(C)NC(C)=C(C(=O)OC)C1c1ccccc1[N+](=O)[O-] [NIFEDIPINE],Activity,Aorta [17],82%
same,EC50,[9],39 nM
same,IC50,[18],5.1 nM
same,Ki,[18],1.5 nM
same,%max,HEK293,75%
same,IC50,[19],5.7 nM
same,Ki,[19],2 nM
same,Activity,[4],97%
same,%max,Rattus norvegicus,92%
same,EC50,[5],260 nM
same,Activity,Ileum [20],70%
same,Activity,[21],85%
same,%max,Cavia porcellus [12],80%
same,IC50,[13],86 nM
same,Ki,[13],32 nM
same,IC50,[22],6.1 nM
same,Ki,[22],1.9 nM
same,%max,Cavia porcellus [14],72%

# Reference: ChEMBL document CHEMBL2380289, “Ligand based approach to L-type calcium channel by imidazo[2,1-b]thiazole-1,4-dihydropyridines: from heart activity to brain affinity” (J Med Chem, 2013)
